{
  "source": "paper PMC11397428",
  "about": "(Science Advances, 2024)",
  "key": {"[1]": {"tested_on": "BMDMs", "experiment": "Endocytosis mode of FITC-BLKR with endocytosis inhibitors", "format": "cell-based, mouse", "conditions": "FITC-BLKR 16 μM, 15 min; EIPA 50 μM, CPZ 40 μM, Filipin III 5 μg ml^−1; n = 3"}, "[2]": {"tested_on": "red blood cells (RBCs)", "experiment": "Hemolysis assay", "format": "cell-based, New Zealand rabbit", "conditions": "3 hours, 37°C, PBS; for hemolytic activity: 256 μM, n = 9", "method_in_brief": "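Freshly drawn rabbit blood diluted tenfold in PBS. RBCs pelleted and washed eight times with PBS. Peptide stocks made in PBS at 512 μM and diluted twofold six times. RBCs incubated with peptide for 3 hours at 37°C; 1% Triton X-100 as positive control, PBS as negative control. Samples spun at 10,000 rpm for 10 min; hemolysis calculated from supernatant absorbance at 570 nm.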"}, "[3]": {"tested_on": "human bronchial epithelial cells (BEAS-2B)", "experiment": "Cytocompatibility, MTT assay", "format": "cell-based", "conditions": "24-hour coincubation", "method_in_brief": "(§1)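 Cell lines grown with 10% FBS and 1% penicillin-streptomycin. Seeded at 1 × 10^4 cells per well and allowed 24 hours to attach. Medium then replaced with fresh medium containing test peptide at a range of concentrations. Viability read by MTT after 24 hours of co-incubation.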"}, "[4]": {"experiment": "Pulmonary biodistribution of FITC-labeled peptide, CLSM", "format": "in vivo, mouse", "conditions": "128 μM, 50 μl intratracheal, 1 h", "method_in_brief": "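Acute lung injury induced in BALB/c mice by intratracheal LPS (10 mg kg^−1). FITC-labelled peptide (128 μM, 50 μl) then given intratracheally, n = 3. Lungs taken 1 hour after dosing. Sections stained for CD68 (macrophages) with DAPI counterstain and imaged by confocal microscopy.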"}, "[5]": {"tested_on": "human embryonic kidney (HEK) 293T", "experiment": "Cytocompatibility, MTT assay", "format": "cell-based", "conditions": "24 h, n = 9", "method_in_brief": "as §1"}, "[6]": {"tested_on": "HS-5 (human marrow stromal cells)", "experiment": "Cytocompatibility, MTT assay", "format": "cell-based", "conditions": "24 h, n = 9", "method_in_brief": "as §1"}, "[7]": {"tested_on": "RAW264.7", "experiment": "Cytocompatibility, MTT assay", "format": "cell-based, murine", "conditions": "24 h, n = 9", "method_in_brief": "as §1"}, "[8]": {"tested_on": "DC2.4", "experiment": "Cytocompatibility, MTT assay", "format": "cell-based, murine", "conditions": "24 h, n = 9", "method_in_brief": "as §1"}, "[9]": {"tested_on": "multidrug-resistant Escherichia coli (MRE)", "experiment": "MIC against MRE", "format": "cell-based", "conditions": "n = 3 biologically replicates"}, "[10]": {"experiment": "Pharmacokinetic study of SPRAY-BLKR-NPs in ALI mice", "format": "in vivo, mouse"}, "[11]": {"tested_on": "healthy mice", "experiment": "Immunomodulation and toxicity in healthy mice", "format": "in vivo, mouse"}, "[12]": {"tested_on": "MRE-induced ALI", "experiment": "Comparison with ceftazidime in MRE-infected mice", "format": "in vivo, mouse", "conditions": "ceftazidime/avibactam 32/8 mg kg^−1 subcutaneous every 12 hours; n = 12"}, "[13]": {"tested_on": "bone marrow–derived macrophages (BMDMs)", "experiment": "M2 macrophage polarization of BMDMs, CD206/CD86 flow cytometry", "format": "cell-based, mouse", "conditions": "M1 positive control LPS 10 ng ml^−1 and IFN-γ 20 ng ml^−1"}},
  "note": "Where a SMILES comes first, the peptide text is derived from it. The star is where a group is joined. Phenylacetyl(4-Ph) = O=C(Cc1ccc(-c2ccccc2)cc1)*",
  "data": [
    {"compound": "CN(C)CCCN1c2ccccc2Sc2ccc(Cl)cc21", "note": "[CPZ, chlorpromazine]", "values": [
      {"measurement": "loss of BLKR uptake quantified by FITC intensity", "setting": "[1]", "result": 24.47, "unit": "%"}
    ]},
    {"compound": "CC[C@H](C)[C@H](NC(=O)[C@H](CC(C)C)NC(=O)[C@H](CCCNC(=N)N)NC(=O)[C@H](Cc1ccccc1)NC(=O)[C@H](Cc1ccccc1)NC(=O)Cc1ccc(-c2ccccc2)cc1)C(=O)N[C@@H](CCCNC(=N)N)C(=O)N[C@@H](Cc1ccc(O)cc1)C(=O)N[C@@H](CCSC)C(=O)N[C@@H](C)C(=O)N[C@@H](CCCCN)C(=O)O", "note": "[BRLI] ({Phenylacetyl(4-Ph)}-FFRLIRYMAK-OH)", "values": [
      {"measurement": "hemolysis rate", "setting": "[2]; 128 μM", "result": 7.49, "unit": "%"}
    ]},
    {"compound": "CCN(c1nc(N)c(C(=O)NC(=N)N)nc1Cl)C(C)C", "note": "[EIPA, ethyl-isopropyl-amiloride]", "values": [
      {"measurement": "loss of BLKR uptake quantified by FITC intensity", "setting": "[1]", "result": 22.14, "unit": "%"}
    ]},
    {"compound": "CC[C@H](C)[C@H](NC(=O)[C@H](CCCCN)NC(=O)[C@H](Cc1ccccc1)NC(=O)[C@H](Cc1ccccc1)NC(=O)Cc1ccc(-c2ccccc2)cc1)C(=O)N[C@H](C(=O)N[C@@H](CCCCN)C(=O)N[C@H](C(=O)N[C@@H](C)C(=O)N[C@@H](CCCCN)C(=O)O)C(C)C)[C@@H](C)CC", "note": "[BKII] ({Phenylacetyl(4-Ph)}-FFKIIKVAK-OH)", "values": [
      {"measurement": "hemolytic activity", "setting": "[2]", "result": "no detectable hemolytic activity"},
      {"measurement": "cytotoxicity toward BEAS-2B", "setting": "[3]", "result": "no notable cytotoxicity"}
    ]},
    {"compound": "CC(C)C[C@H](N)C(=O)N[C@@H](CCCCN)C(=O)N[C@@H](CCCNC(=N)N)C(=O)N[C@H](C(=O)N[C@@H](Cc1c[nH]c2ccccc12)C(=O)N[C@@H](CCCCN)C(=O)N[C@@H](CCCNC(=N)N)C(=O)O)C(C)C", "note": "[LKR] (H-LKRVWKR-OH)", "values": [
      {"measurement": "accumulation in injured lung tissue", "setting": "[4]", "result": "extremely little accumulation"}
    ]},
    {"compound": "CC(C)C[C@H](NC(=O)[C@H](Cc1ccccc1)NC(=O)[C@H](Cc1ccccc1)NC(=O)Cc1ccc(-c2ccccc2)cc1)C(=O)N[C@@H](CCCCN)C(=O)N[C@@H](CCCNC(=N)N)C(=O)N[C@H](C(=O)N[C@@H](Cc1c[nH]c2ccccc12)C(=O)N[C@@H](CCCCN)C(=O)N[C@@H](CCCNC(=N)N)C(=O)O)C(C)C", "note": "[BLKR] ({Phenylacetyl(4-Ph)}-FFLKRVWKR-OH)", "values": [
      {"measurement": "hemolytic activity", "setting": "[2]", "result": "no detectable hemolytic activity"},
      {"measurement": "cytotoxicity toward BEAS-2B", "setting": "[3]", "result": "no notable cytotoxicity"},
      {"measurement": "cytotoxicity, HEK 293T", "setting": "[5]", "result": "no significant cytotoxicity"},
      {"measurement": "cytotoxicity, HS-5", "setting": "[6]", "result": "no significant cytotoxicity"},
      {"measurement": "cytotoxicity, RAW264.7", "setting": "[7]", "result": "no significant cytotoxicity"},
      {"measurement": "cytotoxicity, DC2.4", "setting": "[8]", "result": "no significant cytotoxicity"},
      {"measurement": "MIC against MRE", "setting": "[9]", "result": 16, "unit": "µM"},
      {"measurement": "BLKR left in entire respiratory tract", "setting": "[10]; ALI mice, single dose 18.42 μg per mouse, 12 hours after administration", "result": "~10", "unit": "%"},
      {"measurement": "pulmonary area under the curve relative to kidney", "setting": "[10]; within 24 hours", "result": "> 154.13", "unit": "times"},
      {"measurement": "pulmonary area under the curve relative to liver", "setting": "[10]; within 24 hours", "result": "more than 47.90 times"},
      {"measurement": "monocyte infiltration in the alveolar site, histology", "setting": "[11]; 128 or 256 μM, 50 μl twice", "result": "no monocyte infiltration was observed"},
      {"measurement": "inflammatory cell infiltration in lung, histology", "setting": "[11]; 512 or 1204 μM", "result": "inflammatory cell infiltration occurred in lung"},
      {"measurement": "monocyte percentage in peripheral blood", "setting": "[11]; all the tested concentrations, n = 3", "result": "no elevation of monocyte percentage"}
    ]},
    {"compound": "CCCCC[C@@H](O)[C@H]1C(=O)O[C@H](C)[C@@H](O)/C=C/C=C/C=C/C=C/C=C(\\C)[C@@H](O)C[C@H](O)C[C@H](O)C[C@H](O)C[C@H](O)C[C@H](O)C[C@@H]1O", "note": "[Filipin III]", "values": [
      {"measurement": "loss of BLKR uptake quantified by FITC intensity", "setting": "[1]", "result": 43.01, "unit": "%"}
    ]},
    {"compound": "CC(C)(O/N=C(\\C(=O)N[C@@H]1C(=O)N2C(C(=O)[O-])=C(C[n+]3ccccc3)CS[C@H]12)c1csc(N)n1)C(=O)O", "note": "[Ceftazidime]", "values": [
      {"measurement": "2-day survival rate", "setting": "[12]", "result": 58.3, "unit": "%"}
    ]},
    {"compound": "lipopolysaccharide [LPS]", "values": [
      {"measurement": "CD86+ macrophage in the total population", "setting": "[13]", "result": "more than 80%"}
    ]}
  ]
}
